# Source: ChEMBL document CHEMBL4118159, “Discovery of tetrahydroindazoles as a novel class of potent and in vivo efficacious gamma secretase modulators” (Bioorg Med Chem, 2018)
# Key:
# Gamma-secretase [1] = assay: Modulation of gamma secretase in human H4 cells expressing human wild type APP assessed as inhibition of amyloid beta 42 production after 22 hrs by electrochemiluminescence assay; format: cell-based
# In short: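 H4 cells overexpressing human APPwt, 10,000/well, were exposed to compound 22 h at 37°C, 5% CO2. Supernatant was diluted with medium on an MSD anti-Aβ42 plate and detected with S-tag 6E10 (1:50, 1 h). Read-out was electrochemiluminescence.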
# [2] = Modulation of gamma secretase in rat E18 cells assessed as inhibition of amyloid beta 42 production after 22 hrs by electrochemiluminescence assay; format: cell-based
# Gamma-secretase [3] = assay: Modulation of gamma-secretase in human E6 cells expressing HeLaTetON-NotchdeltaE-NLuc/CLuc-RBP assessed as notch cleavage after 16 hrs by bioluminescence assay; format: ADME, cell-based
# [4] = Protein binding in rat plasma at 1 uM after 5 hrs by equilibrium dialysis based LC-MS/MS analysis; format: ADME, cell-free; settings: read-out: PPB (converted)
# In short: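 Equilibrium dialysis: rat EDTA plasma spiked to 1 µM final, dialysed against PBS with dextran (pH 7.4) across a 5–10 kDa membrane. Run 5 h at 37°C; both sides analyzed by HPLC-MS/MS.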
# [5] = Apparent permeability from apical to basolateral side in MDCK cells expressing human MDR1 at 1 uM at pH 7.4; format: ADME, cell-based, Canis lupus familiaris; settings: dog, MDCK-MDR1, pH 7.4
# In short: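 MDCK-MDR1 monolayers; transport measured apical-to-basal and basal-to-apical at pH 7.4, 37°C, starting from 1 µM in the donor compartment; apparent permeability coefficients derived.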
# [6] = Efflux ratio of apparent permeability from […] in MDCK cells expressing human MDR1 at 1 uM at pH 7.4; format: ADME, cell-based, Canis lupus familiaris; settings: dog, pH 7.4, 1 µM
# In short: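 MDCK-MDR1 monolayers, pH 7.4, 37°C; transport measured apical-to-basal and basal-to-apical from 1 µM initial donor concentration; apparent permeability coefficients derived for each direction, ratio taken.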
# hERG (KCNH2) [7] = target: T1, hERG (KCNH2) (Homo sapiens, UniProt Q12809); assay: Inhibition of human ERG at 1 uM by patch clamp assay relative to control
# T1 sequence (Q12809 whole entry): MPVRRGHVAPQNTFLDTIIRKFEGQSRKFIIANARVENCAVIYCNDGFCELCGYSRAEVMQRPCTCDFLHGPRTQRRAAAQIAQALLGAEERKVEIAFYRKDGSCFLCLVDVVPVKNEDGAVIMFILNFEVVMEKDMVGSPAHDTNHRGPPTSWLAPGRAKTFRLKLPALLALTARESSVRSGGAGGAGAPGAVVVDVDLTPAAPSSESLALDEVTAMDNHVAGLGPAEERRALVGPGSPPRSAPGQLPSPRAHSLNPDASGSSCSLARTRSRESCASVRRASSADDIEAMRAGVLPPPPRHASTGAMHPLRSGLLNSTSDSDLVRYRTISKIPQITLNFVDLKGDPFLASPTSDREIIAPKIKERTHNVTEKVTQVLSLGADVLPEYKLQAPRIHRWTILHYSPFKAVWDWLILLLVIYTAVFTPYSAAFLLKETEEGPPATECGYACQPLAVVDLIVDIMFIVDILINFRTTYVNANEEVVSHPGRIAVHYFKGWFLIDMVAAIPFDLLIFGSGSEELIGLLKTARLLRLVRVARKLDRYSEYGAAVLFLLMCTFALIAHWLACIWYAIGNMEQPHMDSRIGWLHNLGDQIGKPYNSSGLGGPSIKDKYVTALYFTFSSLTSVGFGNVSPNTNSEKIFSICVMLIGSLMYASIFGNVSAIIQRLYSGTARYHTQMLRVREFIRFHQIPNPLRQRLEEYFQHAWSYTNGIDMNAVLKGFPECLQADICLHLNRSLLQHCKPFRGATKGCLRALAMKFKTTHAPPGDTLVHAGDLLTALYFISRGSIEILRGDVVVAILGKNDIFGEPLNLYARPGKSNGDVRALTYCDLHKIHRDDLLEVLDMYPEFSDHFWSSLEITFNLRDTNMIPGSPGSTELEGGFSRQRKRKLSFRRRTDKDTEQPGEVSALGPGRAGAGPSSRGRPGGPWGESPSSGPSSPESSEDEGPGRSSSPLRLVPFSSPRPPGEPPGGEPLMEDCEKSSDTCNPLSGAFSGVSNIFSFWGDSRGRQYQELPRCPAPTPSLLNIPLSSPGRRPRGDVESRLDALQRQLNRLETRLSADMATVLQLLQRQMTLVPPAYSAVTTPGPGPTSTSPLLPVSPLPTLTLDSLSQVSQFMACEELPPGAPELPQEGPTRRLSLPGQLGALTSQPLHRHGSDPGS
# hERG (KCNH2) [8] = target: T1, hERG (KCNH2); assay: Inhibition of human ERG at 10 uM by patch clamp assay relative to control
# Cytochrome P450 3A4 = Cytochrome P450 3A4 (Homo sapiens, UniProt P08684); assay: Inhibition of CYP3A4 in human liver microsomes using testosterone as substrate in presence of NADPH by LC-MS/MS analysis; format: ADME
# Chain of Cytochrome P450 3A4 (P08684 whole entry): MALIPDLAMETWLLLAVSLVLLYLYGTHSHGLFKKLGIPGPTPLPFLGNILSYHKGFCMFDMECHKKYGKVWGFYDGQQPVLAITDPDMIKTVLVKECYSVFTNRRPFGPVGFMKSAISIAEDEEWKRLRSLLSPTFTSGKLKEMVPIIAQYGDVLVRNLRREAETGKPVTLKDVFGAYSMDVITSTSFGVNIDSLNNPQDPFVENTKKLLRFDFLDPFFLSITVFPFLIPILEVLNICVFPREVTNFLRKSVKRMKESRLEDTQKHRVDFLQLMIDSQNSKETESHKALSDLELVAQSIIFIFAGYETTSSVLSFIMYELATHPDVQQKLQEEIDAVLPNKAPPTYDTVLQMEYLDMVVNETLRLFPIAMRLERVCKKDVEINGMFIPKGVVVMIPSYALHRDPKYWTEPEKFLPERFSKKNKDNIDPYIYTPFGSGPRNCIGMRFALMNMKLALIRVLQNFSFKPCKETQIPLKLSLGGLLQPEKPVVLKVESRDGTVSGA
# In short: (§1)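 Human pooled liver microsomes (0.1 mg/ml) at 37°C in 0.1 M Tris with 5 mM MgCl2. Substrates were dextromethorphan 7 µM (2D6), diclofenac 4 µM (2C9), (S)-mephenytoin 30 µM (2C19) and testosterone 60 µM (3A4). Test compound ran at five concentrations. Reactions were started with 1 mM NADPH and stopped by cooling to 8°C plus acetonitrile. Metabolite was read by LC-MS/MS against an isotope internal standard, relative to no-compound control.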
# Cytochrome P450 2D6 = Cytochrome P450 2D6 (Homo sapiens, UniProt P10635); assay: Inhibition of CYP2D6 in human liver microsomes using dextromethorphan as substrate in presence of NADPH by LC-MS/MS analysis; format: ADME; in short: as §1
# Chain of Cytochrome P450 2D6 (P10635 whole entry): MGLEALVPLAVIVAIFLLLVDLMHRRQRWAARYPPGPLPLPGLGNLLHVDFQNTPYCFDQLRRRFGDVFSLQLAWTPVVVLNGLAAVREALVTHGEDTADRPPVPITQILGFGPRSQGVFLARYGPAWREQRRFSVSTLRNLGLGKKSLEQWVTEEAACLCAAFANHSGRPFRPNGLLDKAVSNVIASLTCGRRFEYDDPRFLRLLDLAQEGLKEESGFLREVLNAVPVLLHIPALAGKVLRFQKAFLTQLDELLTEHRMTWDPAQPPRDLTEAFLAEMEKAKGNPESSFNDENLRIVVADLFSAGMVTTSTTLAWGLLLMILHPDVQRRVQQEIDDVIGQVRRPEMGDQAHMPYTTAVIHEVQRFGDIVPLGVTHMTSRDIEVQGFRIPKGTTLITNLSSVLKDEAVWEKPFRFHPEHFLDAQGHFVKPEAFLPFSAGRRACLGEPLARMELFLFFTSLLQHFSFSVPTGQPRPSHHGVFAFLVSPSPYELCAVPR
# Cytochrome P450 2C9 = Cytochrome P450 2C9 (Homo sapiens, UniProt P11712); assay: Inhibition of CYP2C9 in human liver microsomes using diclofenac as substrate in presence of NADPH by LC-MS/MS analysis; format: ADME; in short: as §1
# Chain of Cytochrome P450 2C9 (P11712 whole entry): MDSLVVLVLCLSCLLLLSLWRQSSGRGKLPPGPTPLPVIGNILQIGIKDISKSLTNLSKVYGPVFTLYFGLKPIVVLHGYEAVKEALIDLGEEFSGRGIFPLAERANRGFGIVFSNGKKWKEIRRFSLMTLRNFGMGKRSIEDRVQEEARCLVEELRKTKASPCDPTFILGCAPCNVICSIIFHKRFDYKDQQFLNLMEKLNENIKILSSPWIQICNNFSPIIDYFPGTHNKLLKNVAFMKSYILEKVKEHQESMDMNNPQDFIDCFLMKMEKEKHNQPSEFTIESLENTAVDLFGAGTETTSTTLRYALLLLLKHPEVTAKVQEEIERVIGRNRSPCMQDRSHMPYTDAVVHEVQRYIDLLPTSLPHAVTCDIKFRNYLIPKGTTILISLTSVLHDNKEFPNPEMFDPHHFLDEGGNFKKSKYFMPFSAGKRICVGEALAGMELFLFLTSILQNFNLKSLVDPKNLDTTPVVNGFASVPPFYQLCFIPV
# Cytochrome P450 2C8 = target: T2, Cytochrome P450 2C8 (Homo sapiens, UniProt P10632); assay: Inhibition of CYP2C8 in human liver microsomes in presence of NADPH by LC-MS/MS analysis; format: ADME
# T2 sequence (P10632 whole entry): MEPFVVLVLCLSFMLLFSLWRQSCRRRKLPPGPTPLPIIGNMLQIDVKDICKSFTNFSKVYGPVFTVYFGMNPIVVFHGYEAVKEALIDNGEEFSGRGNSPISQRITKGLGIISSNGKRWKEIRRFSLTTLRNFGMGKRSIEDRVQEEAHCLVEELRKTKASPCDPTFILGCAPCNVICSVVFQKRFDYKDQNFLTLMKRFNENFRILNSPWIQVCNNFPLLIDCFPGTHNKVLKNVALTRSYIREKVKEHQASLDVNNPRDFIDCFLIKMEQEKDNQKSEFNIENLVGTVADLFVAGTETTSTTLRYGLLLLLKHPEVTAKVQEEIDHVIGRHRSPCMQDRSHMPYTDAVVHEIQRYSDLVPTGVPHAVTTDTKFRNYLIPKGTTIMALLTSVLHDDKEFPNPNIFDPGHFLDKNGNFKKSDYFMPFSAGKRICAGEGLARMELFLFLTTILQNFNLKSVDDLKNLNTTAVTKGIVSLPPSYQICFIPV
# Cytochrome P450 2C19 = Cytochrome P450 2C19 (Homo sapiens, UniProt P33261); assay: Inhibition of CYP2C19 in human liver microsomes using (S)-mephenytoin as substrate in presence of NADPH by LC-MS/MS analysis; format: ADME; in short: as §1
# Chain of Cytochrome P450 2C19 (P33261 whole entry): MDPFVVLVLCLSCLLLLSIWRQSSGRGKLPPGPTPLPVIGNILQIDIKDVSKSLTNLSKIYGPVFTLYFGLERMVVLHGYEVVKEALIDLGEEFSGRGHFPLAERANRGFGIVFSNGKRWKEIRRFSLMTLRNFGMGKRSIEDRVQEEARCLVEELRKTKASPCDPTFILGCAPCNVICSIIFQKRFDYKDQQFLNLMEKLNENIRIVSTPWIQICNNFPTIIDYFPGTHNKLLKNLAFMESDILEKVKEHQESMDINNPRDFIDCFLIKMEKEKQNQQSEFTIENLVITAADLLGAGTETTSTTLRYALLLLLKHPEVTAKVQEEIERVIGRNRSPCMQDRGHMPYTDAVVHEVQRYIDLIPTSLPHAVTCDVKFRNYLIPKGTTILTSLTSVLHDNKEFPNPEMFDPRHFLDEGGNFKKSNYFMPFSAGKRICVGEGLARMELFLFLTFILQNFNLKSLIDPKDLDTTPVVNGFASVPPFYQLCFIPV
# [9] = Clearance in Han Wistar rat at 1 umol/kg, iv administered as bolus by LC/MS/MS analysis; format: ADME, organism-based; settings: in vivo
# In short: (§2)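 Female fed Han Wistar rats received the compound as an i.v. solution. Blood was sampled at several time points and EDTA plasma prepared. Plasma levels were quantified by LC/MS/MS after acetonitrile precipitation, and PK parameters were calculated by non-compartmental analysis.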
# [10] = Mean residence time in Han Wistar rat at 1 umol/kg, iv administered as bolus by LC/MS/MS analysis; format: ADME, organism-based; settings: in vivo; in short: as §2
# [11] = Volume of distribution at steady state in Han Wistar rat at 1 umol/kg, iv administered as bolus by LC/MS/MS analysis; format: ADME, organism-based; settings: in vivo, read-out: Vdss; in short: as §2
# [12] = Drug uptake in Han Wistar rat plasma at 10 umol/kg, po administered via gavage measured 3 hrs post dose by LC/MS/MS analysis; format: ADME, organism-based
# In short: (§3)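 Fasted female Han Wistar rats were dosed by oral gavage as a Natrosol suspension. Animals were sacrificed 3 h later and plasma and tissues collected and frozen. Concentrations were measured by LC/MS/MS after acetonitrile precipitation.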
# [13] = Drug uptake in Han Wistar rat brain at 10 umol/kg, po administered via gavage measured 3 hrs post dose by LC/MS/MS analysis; format: ADME, organism-based; settings: read-out: Drug uptake; in short: as §3
# [14] = Drug uptake in Han Wistar rat muscle at 10 umol/kg, po administered via gavage measured 3 hrs post dose by LC/MS/MS analysis; format: ADME, organism-based, Muscle tissue; settings: read-out: Drug uptake; in short: as §3
# [15] = Ratio of drug uptake in Han Wistar rat muscle to brain at 10 umol/kg, po administered via gavage measured 3 hrs post dose by LC/MS/MS analysis; format: ADME, organism-based; settings: in vivo
# In short: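 Fasted female Han Wistar rats given 10 µmol/kg orally; sacrificed 3 h post dose, tissues collected and frozen; samples acetonitrile-precipitated, supernatant diluted 1:100 and quantified by LC-ESI-MS/MS; muscle-to-brain concentration ratio.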
# [16] = Ratio of drug uptake in Han Wistar rat brain to plasma at 10 umol/kg, po administered via gavage measured 3 hrs post dose by LC/MS/MS analysis; format: ADME, organism-based; in short: as §3
# [17] = Unbound brain concentration in rat brain at 30 mg/kg, po measured after 3 hrs by LC/MS/MS analysis; format: ADME, organism-based; settings: in vivo
# In short: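 Unbound brain concentration estimated from unbound plasma exposure 3 h after oral dosing, assuming equal plasma–brain distribution. Plasma sampled after dosing in 0.5% Natrosol/0.01% Tween 80 and quantified by LC/MS/MS.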
# Rattus norvegicus [18] = assay: In vivo modulation of gamma secretase in rat brain homogenate assessed as decrease in amyloid beta 42 levels at 25 mg/kg, po measured after 3 hrs by electrochemiluminescence assay relative to control; format: functional; set-up: scale not given: the % may be the effect or the level left
# In short: (§4)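 Rats dosed orally with compound in 0.5% Natrosol/0.01% Tween 80, then anesthetized (Ketavet, Inactin i.p.) and decapitated 3 h later. Brain slices were homogenized in 20 mM Tris pH 8.5 + 0.2% Triton X-100 (5-fold v/w) and spun 1 h at 210,000 x g, 4°C. Aβ42 in the supernatant was read by MSD electrochemiluminescence with S-tag 4G8 detection.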
# Rattus norvegicus [19] = assay: In vivo modulation of gamma secretase in rat brain homogenate assessed as decrease in amyloid beta 42 levels at 30 mg/kg, po measured after 3 hrs by electrochemiluminescence assay relative to control; format: functional; set-up: scale not given: the % may be the effect or the level left; in short: as §4
# Rattus norvegicus [20] = assay: Decrease in total amyloid beta levels in rat brain homogenate at 30 mg/kg, po measured after 3 hrs by electrochemiluminescence assay relative to control; set-up: scale not given: the % may be the effect or the level left; settings: in vivo
# Rattus norvegicus [21] = assay: Decrease in total amyloid beta 42 levels in rat brain homogenate at 30 mg/kg, po measured after 3 hrs by electrochemiluminescence assay relative to control; set-up: scale not given: the % may be the effect or the level left; settings: in vivo
compound,measurement,setting,value
CCn1nc(Cl)c2c1CCC(Nc1nc3c(-c4ccc(F)cc4C)cccn3n1)C2 (centres undefined),IC50,Gamma-secretase [1],750 nM
CCn1ncc2c1CC[C@@H](Nc1nc3c(-c4ccc(F)cc4C)cccn3n1)C2,IC50,Gamma-secretase [1],40 nM
same,IC50,[2],40 nM
same,IC50,Gamma-secretase [3],> 30000 nM
same,"fraction unbound at 5 h, 1 µM",[4],0.012
same,Papp A→B at 1 µM,[5],78 ×10⁻⁶ cm/s
same,Ratio,[6],0.7
same,inhibition at 1 µM,hERG (KCNH2) [7],8%
same,inhibition at 10 µM,hERG (KCNH2) [8],39%
same,IC50,Cytochrome P450 3A4,> 50000 nM
same,IC50,Cytochrome P450 2D6,> 50000 nM
same,IC50,Cytochrome P450 2C9,25000 nM
same,IC50,Cytochrome P450 2C8,9500 nM
same,IC50,Cytochrome P450 2C19,36000 nM
same,clearance,[9],40 mL/min/kg
same,MRT,[10],36 min
same,Vd,[11],1.5 L/kg
same,concentration at 3 h,[12],2680 nM
same,concentration at 3 h,[13],2990 nM
same,concentration at 3 h,[14],2600 nM
same,Ratio,[15],0.9
same,Kp at 3 h,[16],1.1
same,Cp(f),[17],30 nM
same,Activity,Rattus norvegicus [18],53%
same,Activity,Rattus norvegicus [19],47%
same,Activity,Rattus norvegicus [20],5%
same,Activity,Rattus norvegicus [21],3%
CCn1nnc2c1CCC(Nc1nc3c(-c4ccc(F)cc4C)cccn3n1)C2 (centres undefined),IC50,Gamma-secretase [1],2200 nM
CCn1ncc2c1CCC(Nc1nc3c(-c4cccc(Cl)c4)cccn3n1)C2 (centres undefined),IC50,Gamma-secretase [1],40 nM
CCn1ncc2c1CCC(Nc1nc3c(-c4ccc(OC)nc4)cccn3n1)C2 (centres undefined),IC50,Gamma-secretase [1],90 nM
CCn1ncc2c1CCC(Nc1nc3c(-c4ccc(F)cc4C)cccn3n1)C2 (centres undefined),IC50,Gamma-secretase [1],70 nM
CCc1nn(C)c2c1CCC(Nc1nc3c(-c4ccc(F)cc4C)cccn3n1)C2 (centres undefined),IC50,Gamma-secretase [1],3130 nM
Cc1cc(F)ccc1-c1cccn2nc(NC3CCc4[nH]ncc4C3)nc12 (centres undefined),IC50,Gamma-secretase [1],4570 nM
CCn1ncc2c1CCC(Nc1nc3c(-c4cccnc4)cccn3n1)C2 (centres undefined),IC50,Gamma-secretase [1],350 nM
CCn1ncc2c1CCC(Nc1nc3c(-c4ccc(Cl)cc4)cccn3n1)C2 (centres undefined),IC50,Gamma-secretase [1],60 nM
CCn1ncc2c1CCC(Nc1nc3c(-c4cnccc4OC)cccn3n1)C2 (centres undefined),IC50,Gamma-secretase [1],120 nM
CCCCn1ncc2c1CCC(Nc1nc3c(-c4ccc(F)cc4C)cccn3n1)C2 (centres undefined),IC50,Gamma-secretase [1],2770 nM
CCn1ncc2c1CC[C@H](Nc1nc3c(-c4ccc(F)c(Cl)c4)cccn3n1)C2,IC50,Gamma-secretase [1],194 nM
Cc1cc(F)ccc1-c1cccn2nc(NC3CCc4c(cnn4C)C3)nc12 (centres undefined),IC50,Gamma-secretase [1],380 nM
Cc1cc(F)ccc1-c1cccn2nc(NC3CCc4cnn(C)c4C3)nc12 (centres undefined),IC50,Gamma-secretase [1],> 30000 nM
CCn1ncc2c1CCC(Nc1nc3c(-c4cccnc4C)cccn3n1)C2 (centres undefined),IC50,Gamma-secretase [1],680 nM
CCn1ncc2c1CCC(Nc1nc3c(-c4cc(F)c(F)c(F)c4)cccn3n1)C2 (centres undefined),IC50,Gamma-secretase [1],30 nM
CCn1ncc2c1CCC(Nc1nc3c(-c4ccc(N(C)C)nc4)cccn3n1)C2 (centres undefined),IC50,Gamma-secretase [1],50 nM
Cc1cc(F)ccc1-c1cccn2nc(NC3CCc4c(cnn4C(C)C)C3)nc12 (centres undefined),IC50,Gamma-secretase [1],430 nM
